# Test results published in ChEMBL document CHEMBL2424551, “Synthesis, in vitro evaluation and molecular modelling of naphthalimide analogue as anticancer agents” (2013).
# The source made the active and inactive calls. No cut-off for these calls is given here.
# Legend:
# Format in all cases: functional
# HL-60(TB) = assay: Growth inhibition of human HL-60(TB) cells at 10 uM after 48 hrs by SRB assay; conditions: HL-60, 48 h, read-out: GI
# Method in brief: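 Single-concentration pass across the 60-line panel in RPMI 1640 with 5% FBS. Cells preincubated 24 h, then exposed 48 h at 37 °C, 5% CO2. Read by SRB staining with absorbance at 515 nm. Percent growth is taken relative to time-zero and untreated controls and reported as percent growth inhibition (GI %).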
# PC-3 = assay: Growth inhibition of human PC3 cells at 10 uM after 48 hrs by SRB assay; conditions: PC-3, 48 h, read-out: GI
# Method in brief: (§1)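 Cells grown in RPMI 1640 with 5% FBS and 2 mM L-glutamine, plated at 5000–40,000 cells/well by doubling time and preincubated 24 h (37 °C, 5% CO2); a time-zero plate is TCA-fixed. Single dose added, then 48 h incubation. Fixed with cold TCA, stained with 0.4% SRB, dye solubilized in 10 mM Tris base, absorbance at 515 nm; percent growth vs time-zero and untreated control.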
# SF-268 = assay: Growth inhibition of human SF268 cells at 10 uM after 48 hrs by SRB assay; conditions: SF-268, 48 h, read-out: GI; method in brief: as §1
# BT-549 = assay: Growth inhibition of human BT549 cells at 10 uM after 48 hrs by SRB assay; conditions: BT-549, 48 h, read-out: GI; method in brief: as §1
# NCI-H460 = assay: Growth inhibition of human NCI-H460 cells at 10 uM after 48 hrs by SRB assay; conditions: NCI-H460, 48 h, read-out: GI; method in brief: as §1
# MDA-MB-468 = assay: Growth inhibition of human MDA-MB-468 cells at 10 uM after 48 hrs by SRB assay; method in brief: as §1
# RXF 393 = assay: Growth inhibition of human RXF393 cells at 10 uM after 48 hrs by SRB assay; conditions: RXF 393, 48 h, read-out: GI; method in brief: as §1
# MDA-MB-435 = assay: Growth inhibition of human MDA-MB-435 cells at 10 uM after 48 hrs by SRB assay; conditions: MDA-MB-435, 48 h, read-out: GI; method in brief: as §1
# HCT-15 = assay: Growth inhibition of human HCT15 cells at 10 uM after 48 hrs by SRB assay; conditions: HCT-15, 48 h, read-out: GI; method in brief: as §1
# MCF7 = assay: Growth inhibition of human MCF7 cells at 10 uM after 48 hrs by SRB assay; conditions: MCF7, 48 h, read-out: GI; method in brief: as §1
# [1] = Growth inhibition of human NCI-ADR-RES cells at 10 uM after 48 hrs by SRB assay; conditions: read-out: GI; method in brief: as §1
# T47D = assay: Growth inhibition of human T47D cells at 10 uM after 48 hrs by SRB assay; conditions: read-out: GI
# Method in brief: (§2)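 NCI 60-cell-line screen with a single 10 µM dose. Cells are grown in RPMI 1640 with 5% FBS and 2 mM L-glutamine, plated at 5000–40,000 cells/well according to doubling time, and preincubated 24 h at 37 °C, 5% CO2; time-zero plates are TCA-fixed at that point. Drug exposure is 48 h. Adherent cells are fixed with cold TCA, stained with 0.4% SRB in 1% acetic acid and read at 515 nm. Percent growth is calculated relative to time-zero and untreated controls and reported as GI%.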
# UO-31 = assay: Growth inhibition of human UO31 cells at 10 uM after 48 hrs by SRB assay; conditions: UO-31, 48 h, read-out: GI; method in brief: as §2
# SK-MEL-28 = assay: Growth inhibition of human SK-MEL-28 cells at 10 uM after 48 hrs by SRB assay; conditions: SK-MEL-28, 48 h, read-out: GI; method in brief: as §1
# RPMI-8226 = assay: Growth inhibition of human RPMI8226 cells at 10 uM after 48 hrs by SRB assay; conditions: RPMI-8226, 48 h, read-out: GI; method in brief: as §1
# UACC-62 = assay: Growth inhibition of human UACC62 cells at 10 uM after 48 hrs by SRB assay; conditions: UACC-62, 48 h, read-out: GI; method in brief: as §2
# SNB-19 = assay: Growth inhibition of human SNB19 cells at 10 uM after 48 hrs by SRB assay; conditions: SNB-19, 48 h, read-out: GI; method in brief: as §2
# DU-145 = assay: Growth inhibition of human DU145 cells at 10 uM after 48 hrs by SRB assay; conditions: DU-145, 48 h, read-out: GI; method in brief: as §1
# HCT-116 = assay: Growth inhibition of human HCT116 cells at 10 uM after 48 hrs by SRB assay; conditions: HCT-116, 48 h, read-out: GI; method in brief: as §1
# NCI-H322M = assay: Growth inhibition of human NCI-H322M cells at 10 uM after 48 hrs by SRB assay; conditions: read-out: GI; method in brief: as §1
# OVCAR-4 = assay: Growth inhibition of human OVCAR4 cells at 10 uM after 48 hrs by SRB assay; conditions: OVCAR-4, 48 h, read-out: GI; method in brief: as §1
# A498 = assay: Growth inhibition of human A498 cells at 10 uM after 48 hrs by SRB assay; conditions: A498, 48 h, read-out: GI; method in brief: as §1
# TK-10 = assay: Growth inhibition of human TK10 cells at 10 uM after 48 hrs by SRB assay; conditions: TK-10, 48 h, read-out: GI; method in brief: as §2
SMILES,inhibition of growth at 10 µM (HL-60(TB)) [%],inhibition of growth at 10 µM (PC-3) [%],inhibition of growth at 10 µM (SF-268) [%],inhibition of growth at 10 µM (BT-549) [%],inhibition of growth at 10 µM (NCI-H460) [%],inhibition of growth at 10 µM (RXF 393) [%],inhibition of growth at 10 µM (MDA-MB-435) [%],inhibition of growth at 10 µM (HCT-15) [%],inhibition of growth at 10 µM (MCF7) [%],inhibition of growth at 10 µM [1] [%],inhibition of growth at 10 µM (T47D) [%],inhibition of growth at 10 µM (UO-31) [%],inhibition of growth at 10 µM (SK-MEL-28) [%],inhibition of growth at 10 µM (RPMI-8226) [%],inhibition of growth at 10 µM (UACC-62) [%],inhibition of growth at 10 µM (SNB-19) [%],inhibition of growth at 10 µM (DU-145) [%],inhibition of growth at 10 µM (HCT-116) [%],inhibition of growth at 10 µM (NCI-H322M) [%],inhibition of growth at 10 µM (OVCAR-4) [%],further results
O=c1c2cccc3c(Nc4c(F)cccc4F)ccc(c32)c2nc3ccccc3n12,< 20,< 20,< 20,< 20,27.3,< 20,< 20,24.5,79.6,< 20,47.3,49.4,< 20,24.6,< 20,< 20,< 20,< 20,< 20,< 20,growth inhibition (GI) (MDA-MB-468): Active; inhibition of growth at 10 µM (A498): < 20%
O=c1c2cccc3c(NCCO)ccc(c32)c2nc3ccccc3n12,< 20,< 20,< 20,< 20,42.8,< 20,< 20,< 20,57.5,< 20,31.7,38.3,< 20,28.6,23.6,< 20,< 20,< 20,< 20,< 20,"inhibition of growth at 10 µM (MDA-MB-468; MDA-MB-468, 48 h, read-out: GI): 81.1%; inhibition of growth at 10 µM (TK-10): < 20%; inhibition of growth at 10 µM (A498): 32.9%"
CCCCNc1ccc2c3c1cccc3c(=O)n1c3ccccc3nc21,36.6,< 20,< 20,< 20,51.6,< 20,< 20,23.8,89.7,< 20,64.3,41.4,< 20,< 20,< 20,< 20,< 20,< 20,< 20,< 20,growth inhibition (GI) (MDA-MB-468): Active; inhibition of growth at 10 µM (TK-10): 29.8%; inhibition of growth at 10 µM (A498): < 20%
O=c1c2cccc3c(Nc4ccc(Br)cn4)ccc(c32)c2nc3ccccc3n12,< 20,23.3,< 20,< 20,< 20,< 20,< 20,28,95.8,< 20,81.6,47.9,27.1,43.8,< 20,< 20,< 20,< 20,22.1,46.3,growth inhibition (GI) (MDA-MB-468): Active; inhibition of growth at 10 µM (TK-10): 21.9%; inhibition of growth at 10 µM (A498): < 20%
O=c1c2cccc3c(NC4CCCCC4)ccc(c32)c2nc3ccccc3n12,37.4,20.1,< 20,< 20,65.3,< 20,< 20,25.2,86.5,< 20,67.5,58.6,< 20,24.4,< 20,< 20,< 20,< 20,< 20,< 20,growth inhibition (GI) (MDA-MB-468): Active; inhibition of growth at 10 µM (TK-10): 22.6%; inhibition of growth at 10 µM (A498): < 20%
O=c1c2cccc3c(Nc4ccc(F)cc4)ccc(c32)c2nc3ccccc3n12,< 20,22.8,< 20,< 20,22.1,< 20,< 20,28.9,89.9,< 20,76.6,50.8,< 20,42.6,32.2,22.4,< 20,< 20,32.2,24,growth inhibition (GI) (MDA-MB-468): Active; inhibition of growth at 10 µM (TK-10): 24.7%; inhibition of growth at 10 µM (A498): 33.8%
